Bioassay records (PubChem)
Beta apoptosis: blocks beta cell apoptosis; INS-1E cytokine-induced death, ATP luminescence, 48 h; percent of positive-control rescue, neutral wells zero; protection from apoptosis, % (concentration not given with the values); actives 0.8% (n = 300,000);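 active = Every replicate reaches about 75%, or at least half do and their mean reaches it too, limit read from the data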;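 also: 0% = cytokine-treated negative control wells and 100% = positive control rescue; higher means more ATP so stronger rescue from cytokine killing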
T cruzi inh: blocks replication of Trypanosoma cruzi; AID 1885; inhibition, % (concentration not given with the values); T. cruzi beta-gal in NIH3T3, luminescence, 90 h; actives 1.4% (n = 300,000);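 active = mean inhibition across valid replicates above about 55%, limit read from the data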;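 also: signal also drops with host cell toxicity which is not excluded here; 0% = plate median of DMSO wells and 100% = zero luminescence signal; higher percent means less beta-gal luminescence so fewer parasites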
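Assay system: NIH/3T3 host cells with β-galactosidase reporter T. cruzi; input: 5,000 host fibroblasts per well; compound: single 50 nL compound addition per well in DMSO; timing: ≥90 h infection period, 3 h prior cell attachment; measured by: GalScreen β-gal luminescence, detergent lysis, 60 min; evaluation: percent inhibition of parasite-derived β-gal signal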
CHOP inhibitor: blocks CHOP induction under ER stress | inhibition, % at 10 µM | CHO-K1 CHOP-promoter luciferase, tunicamycin-induced, 15-18 h | AID 2732 | actives 3.8% (n = 220,000);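 active = compounds that reduced the stress-induced luciferase reporter signal by more than about 70% of percent inhibition, limit read from the data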;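 also: 0% = tunicamycin plus vehicle and 100% = wells without tunicamycin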
NR3A LBD binder: modulators (binders) of human NR3A ligand-binding domain | NR3A LBD differential scanning fluorimetry, Tm shift; 0% = protein alone, 100% = glycine-bound protein | actives 2.5% (n = 340,000) | Tm shift relative to glycine control, % at 25 µM;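 active = melting temperature shift of at least 10% of the positive control shift, at one fixed dose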
PREPL inh: inhibitors of human prolyl oligopeptidase-like enzyme PREPL. inhibition, % at 5.96 µM. actives 0.68% (n = 320,000). recombinant PREPL, fluorescence polarization activity-based probe; in the data active = inhibition above about 43%;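 also: 0% = enzyme with DMSO and 100% = wells lacking enzyme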
Target sequence (Q4J6C6 whole entry, looked up): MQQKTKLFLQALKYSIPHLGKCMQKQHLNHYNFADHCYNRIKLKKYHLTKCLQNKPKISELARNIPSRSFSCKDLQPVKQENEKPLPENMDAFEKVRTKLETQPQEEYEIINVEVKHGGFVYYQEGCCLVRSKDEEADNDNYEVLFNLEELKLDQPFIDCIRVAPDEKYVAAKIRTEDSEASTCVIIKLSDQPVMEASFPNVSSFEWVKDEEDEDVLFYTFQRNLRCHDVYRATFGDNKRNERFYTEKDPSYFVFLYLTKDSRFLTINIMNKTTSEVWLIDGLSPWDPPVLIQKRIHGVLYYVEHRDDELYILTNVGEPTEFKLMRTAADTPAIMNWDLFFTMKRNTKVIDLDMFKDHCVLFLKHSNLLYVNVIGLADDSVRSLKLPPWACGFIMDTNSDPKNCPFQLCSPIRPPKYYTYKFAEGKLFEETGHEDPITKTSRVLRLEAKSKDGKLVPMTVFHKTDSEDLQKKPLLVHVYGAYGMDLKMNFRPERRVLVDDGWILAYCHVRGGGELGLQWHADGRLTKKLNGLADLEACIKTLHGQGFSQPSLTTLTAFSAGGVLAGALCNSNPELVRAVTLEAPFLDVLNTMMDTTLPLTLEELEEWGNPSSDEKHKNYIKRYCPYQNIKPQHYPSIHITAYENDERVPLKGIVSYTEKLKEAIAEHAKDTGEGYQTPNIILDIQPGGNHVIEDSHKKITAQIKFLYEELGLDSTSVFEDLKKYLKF
CSC inhib: blocks cancer stem cells; cancer stem cell-like cells viability, luminescence; inhibition, % at 7.5 µM; actives 1.1% (n = 300,000); AID 2717; in the data active = inhibition above about 75%; tested in HMLE shEcad cells
Numbers without * were called inactive; / = no result shown. Rows were chosen to be rich in hits. Some 6.7% of all compounds tested hit in one or more screens of this group.

SMILES	Beta apoptosis	T cruzi inh	CHOP inhibitor	NR3A LBD binder	PREPL inh	CSC inhib
CC(C)OC(=O)c1cc2c(ccn2C)n1CC(=O)N(Cc1ccccc1)c1ccc(F)cc1	34	39	71*	-5	8	26
COc1c2ccccc2c(OC)c2ccccc12	0	-1	16	-16	-2	2
NC(N)=[N+]1CCc2ccccc2C1	/	/	1	/	/	/
CCn1c(SCC(=O)Nc2ccc(NC(C)=O)cc2)nc2c([nH]c3ccccc32)c1=O	3	-2	/	12*	-2	-12
O=C1NC(=Nc2ccccc2)S/C1=C\C=C\c1ccco1	-5	-14	87*	11*	29	57
COCc1cc(/C=N\NC(=O)Cc2ccc(Cl)cc2)ccc1OC	0	1	21	-3	-9	-18
COc1ccc(CNC(=O)C2CCCN(Cc3nc(-c4cccc(C)c4)oc3C)C2)cc1 (centres undefined)	3	56*	61	0	-26	-5
Cn1ncc(Cl)c1C(=O)NC(=S)Nc1sc2c(c1C#N)CCCCC2	4	1	65	13*	7	23
NC(=O)CC(NC(=O)Cc1ccc(Cl)cc1)c1ccc(NCCOc2ccccc2)c([N+](=O)[O-])c1 (centres undefined)	-2	12	/	-4	-9	13
CC1Cc2ccccc2N1C(=O)CSc1nc2c(c(=O)n(C)c(=O)n2C)n1Cc1ccccc1 (centres undefined)	20	57*	65	-17	-4	1
O=C(Nc1cccc(F)c1)/C(=C/c1ccco1)NC(=O)c1ccco1	2	7	/	0	13	2
COc1ccc2c(c1)CCCC21NC(=O)N(CC(=O)c2cc(F)ccc2F)C1=O (centres undefined)	-3	/	/	1	-2	/
CC(C)(C)NC(=O)Cn1nnc(-c2ccccc2NC(=O)c2ccco2)n1	-4	-2	-1	2	-7	/
Nn1c(SCC(=O)Nc2ccc(N3CCOCC3)cc2)nnc1-c1cccc(F)c1	-5	/	/	0	7	-1
CCCCNC(=O)COC(=O)c1c2c(nc3ccccc13)/C(=C\c1cccs1)CC2	/	/	/	-7	/	/
Cc1c(C(=O)N(C)Cc2ccccc2)oc2ccc(S(=O)(=O)N3CCCC3)cc12	-1	17	-14	-2	1	1
O=S(=O)(Nc1cccc(CCc2ccccn2)c1)c1ccc2ccccc2c1	/	/	84*	-19	/	/
CN1CCN(c2ccc(NC(=O)c3ccc(-c4ccc(Br)cc4)o3)cc2)CC1	24	58*	-7	6	35	-15
CC/C(=N/O)c1cnnc(SC)n1	-2	-3	15	-2	-7	6
Cc1cc(O)c(C(C)C)cc1N=Cc1ccc([N+](=O)[O-])cc1	/	/	/	-3	/	/
NC(=O)CC(NC(=O)Cc1cccc2ccccc12)c1ccc(N2CCN(c3ccc(F)cc3)CC2)c([N+](=O)[O-])c1 (centres undefined)	0	-4	94*	-4	21	17
NS(=O)(=O)c1ccc(N2N=C(c3ccccc3)CC2c2ccccc2)cc1 (centres undefined)	6	10	81*	1	26	42
O=C(O)c1ccc(Nc2nc(-c3ccccc3)nc3ccccc23)cc1	/	0	/	4	-9	15
CCCc1cc(C(=O)N/N=C/c2cccn2C)cs1	/	-9	/	0	4	-8
COc1ccc(S(=O)(=O)NC2CCc3ccccc32)cc1OC (centres undefined)	-2	-2	/	0	7	-4
SMILES	Beta apoptosis	T cruzi inh	CHOP inhibitor	NR3A LBD binder	PREPL inh	CSC inhib
Cc1cc(C)nc(NC(=O)/C=C/c2ccccc2Cl)n1	8	11	15	-2	6	/
CC(=O)c1cccc(NC(=O)c2ccc(NC(=O)CCS(=O)(=O)c3cccs3)cc2)c1	/	-10	/	7	-13	-3
O=C(Nc1cccc(Br)c1)c1cccc(OC(=S)N2CCOCC2)c1	/	20	/	-6	9	0
COc1ccc2nc(N/C(N)=N/C(=S)Nc3c(C)cccc3C)nc(C)c2c1	0	37	31	24*	-1	18
CCN(c1ccccc1)c1nc(C#N)nc(N(CC)c2ccccc2)n1	-3	42	59	-1	-11	90*
CC1=C([N+](=O)[O-])C(c2ccc(Cl)cc2)NC(=O)N1 (centres undefined)	/	4	/	-2	-2	-14
Brc1ccc(/C=C/C=N/Nc2nc3ccccc3s2)cc1	4	3	-29	40*	3	12
COc1ccc(C2CCCN2C(=O)Nc2ccc(Cl)cc2)cc1OC (centres undefined)	-1	7	16	-1	24	2
O=C1NC2(CCCCO2)CO1 (centres undefined)	-3	-26	/	-6	-6	8
Cc1cc2nc(-c3ccc(SCC(=O)Nc4ccc(S(=O)(=O)NC5CC5)cc4)nc3)[nH]c2cc1C	4	11	-16	32*	-25	14
CCc1nnc(NS(=O)(=O)c2ccc(NC(=O)c3ccccc3)cc2)s1	-1	0	2	2	-5	-13
CCN(CC)CC(=O)Nc1ccc([N+](=O)[O-])cc1	-1	9	-12	-3	-2	-9
CCn1cc(Br)c(C(=O)NC(=S)Nc2ccc(C(=O)OC)cc2)n1	-4	-1	34	12*	1	-11
Cc1ccc(CCC(=O)NCc2ccccc2)o1	-7	4	/	-1	-7	-7
O=C(/C=N/O)Nc1ccc2sc3ccccc3c2c1	-7	/	37	34*	35	23
COc1ccc(N2C(=O)C(Cl)=C(N3CCN(Cc4ccccc4)CC3)C2=O)cc1	/	-12	78*	1	/	/
CC(C)c1ccc(NC(=O)CN2C(=O)NC(Cc3c[nH]c4ccccc34)C2=O)cc1 (centres undefined)	/	/	/	13*	9	/
O=C(Cn1ncc2c1-c1ccccc1OC2)N1CCN(Cc2ccc3c(c2)OCO3)CC1	-6	21	77*	-3	6	8
O=C(Cn1c(=O)n(Cc2ccco2)c(=O)c2c3c(sc21)CCCCC3)Nc1ccccc1	-6	-26	-30	-1	12	1
CCOC(=O)C1=C(N)Oc2ccc3ccccc3c2C1c1cccnc1 (centres undefined)	6	57*	26	-8	1	17
O=C1N=C(N2CCOCC2)S/C1=C/c1ccc(-c2ccc(F)cc2)o1	4	32	-22	-4	19	-22
